Screening data deposited in PubChem BioAssay by several laboratories.
This is a sample that favours compounds with a hit; in the whole collection about 3.3% have one here.
ABCB1 block: blocks JC-1 efflux by human ABCB1 transporter; P08183; CCRF-Adr cells, flow cytometry; inhibition, % at 6.6 µM; hit rate 0.067% among 190,000; AID 1326; in the data active means inhibition above about 40%;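 further: 0% = vehicle and 100% = reference inhibitor; higher value means more JC-1 retained so stronger ABCB1 efflux block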
ROMK mod: modulates human ROMK potassium channel activity | P48048 | Tet-inducible ROMK, thallium flux fluorescence; actives lie on both sides | B-score at 10 µM | hit rate 2% among 130,000 | AID 1918;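 active means signal ratio slope over the read window, or its plate-corrected B-score, at least 3 SD from the plate mean, either direction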;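 further: B-score of the F/F0 ratio slope over 7 to 12 s after thallium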
ABCG2 block: blocks JC-1 efflux by human ABCG2 transporter | Q9UNQ0 | IgMXP3 cells, flow cytometry | inhibition, % at 6.6 µM | hit rate 0.1% among 190,000;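 active means inhibition above 80%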;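 further: 0% = DMSO and 100% = nicardipine control wells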
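material = IgMXP3 (ABCG2) plus far-red-tagged CCRF-Adr (ABCB1) cells | amount = 3 million cells/mL, equal mix of both lines | also added = JC-1 transporter substrate | dosing = one concentration, 6.6 µM final | schedule = 10 min at 25 °C | measured by = flow cytometric JC-1 green MFI at 530 nm | read-out basis = percent efflux inhibition, scaled nicardipine 100% to DMSO 0%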
PMI act hi M6P: increases human PMI activity with near-saturating mannose 6-phosphate; P34949; coupled PMI enzyme assay, resazurin fluorescence, 20 min; stronger effect = higher value; 1 = untreated enzyme, 0 = substrate-free blank; activation factor at 20 µM; hit rate 0.34% among 190,000;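 active means activation factor of 2 or more at 20 µM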
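Test system: Human PMI in coupled enzyme assay | Input: 15 ng/mL PMI | Medium: HEPES-buffered pH 7.4 with magnesium and detergent | Compound: One concentration, 20 µM, in 1% DMSO | Incubation: Enzyme reaction with compound 20 min at room temperature | Detection: Diaphorase-driven resazurin-to-resorufin fluorescence, excitation 544, emission 590 nm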
PMI act: activators of human phosphomannose isomerase; P34949; purified human PMI, coupled resazurin fluorescence, 20 min; stronger effect = higher value; 1 = vehicle control, 0 substrate-free wells; activation factor at 20 µM; hit rate 0.005% among 190,000;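 active means activation factor of 2 or more at 20 µM, relative to plate controls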
Cl transport mod: KCC2 (human) Cl- transport modulation; Q9H2X9; KCC2 cells, thallium flux FluoZin-2 fluorescence; B-score of Tl+ flux slope (higher = more flux/activation; lower = inhibition) at 10 µM; hit rate 2.2% among 190,000; AID 1456;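 active means thallium flux slope and its plate-corrected score both differing from the plate sample mean at a set confidence after two filtering rounds, in either direction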;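 further: slope of fluorescence scaled to starting intensity during 10 to 20 s after thallium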
Active calls of the source: *; i = inactive; . = no result given; + = active, no number.

SMILES	ABCB1 block	ROMK mod	ABCG2 block	PMI act hi M6P	PMI act	Cl transport mod
O=C(C1=C[C@H](C2CC2)C[C@H](OCCCCO)O1)N1CCOCC1	0	.	-1	1	0.9	-0.032
O=C(NNC(=O)c1cnccc1C(F)(F)F)c1cccc(Cl)c1	.	.	.	.	.	0.0054
O=c1[nH]c2ccccc2nc1C(Cl)c1ccccc1 (centres undefined)	0	1.3	3	2.1*	1.6	0.0063
CCOC(=O)C1CCCN(CC(=O)NC2=Nc3ccccc3N=C(C)C2c2ccccc2)C1 (centres undefined)	2	-2.1*	1	0.9	0.9	0.046
CCCCOC(=O)c1ccc(NC(=S)NC(=O)c2c(Br)c(C)nn2C)cc1	-1	.	-7	1.1	1.1	29*
CCN1CC=C2C(C#N)=C(N)C(C#N)(C#N)C(c3cc(Cl)ccc3Cl)C2C1 (centres undefined)	1	-4.8*	1	0.6	0.8	-0.72
CCN(CC)c1ccc(/C=N/NC(=O)c2ccc(Br)o2)cc1	1	1.4	14	1	1	-2.4
COc1cccc2sc(Nc3nnc(-c4cccs4)o3)nc12	-1	.	-7	1.2	1.3	58*
COc1ccc(NC(=O)c2cc([N+](=O)[O-])ccc2O)cc1	0	4.5*	8	1	1.1	-3.3*
O=C(O)c1ccccc1C(=O)c1ccc2c(c1)N(Cc1ccc(Cl)c(Cl)c1)C(=O)CO2	2	0.052	16	0.8	0.8	-1.8
COc1cccc(/C=C/C(=O)Nc2ccccc2N2CCOCC2)c1	2	0.45	1	0.8	0.9	-2.4
COc1ccccc1/C=C/CN1CCCC(CCC(=O)NCc2ccc(F)c(F)c2)C1 (centres undefined)	1	-1.8	1	0.9	0.9	-0.22
COc1ccccc1N1CCN(Cc2ccc(OC)c(OC)c2OC)CC1	0	-0.056	-1	1	1	1.1
CCCCNC(=O)c1cn(-c2ccc(OCC)cc2)c(=O)c2cc(OC)c(OC)cc12	2	1.2	6	0.9	0.9	0.51
COc1ccc(CC(=O)Nc2cc(Cl)ccc2C(=O)O)cc1	0	-0.14	1	1.1	1.1	-1.1
CC(C)c1nc2sc3c(=S)nc[nH]c3c2c2c1CCC2	.	5.2*	.	.	.	159*
COc1cc(/C=N/N2C(=O)CSC2=S)cc(Br)c1O	-1	0.3	-1	0.8	0.9	-0.4
CCSC1=NSC2=NC(=O)/C(=C\c3coc4ccccc4c3=O)C(=N)N12	29	.	+	1.7	1.3	i
Cc1ccc(CNC(=O)Cc2csc(Nc3nc(=S)[nH]c4ccccc34)n2)cc1	0	.	2	1	1	9.7*
O=C(NCC1COc2ccccc2O1)C1CCN(S(=O)(=O)c2cccc3nsnc23)CC1 (centres undefined)	0	.	0	0.9	0.9	1.7
c1coc(-c2nn3c(-c4ccco4)nnc3s2)c1	0	-0.32	2	1	1	0.055
CCCCCOc1ccc(NC(=O)CSc2cccc3cccnc23)cc1	-1	.	-5	0.9	1	5.4*
COc1cc(S(=O)(=O)n2nnc3ccccc32)c(OC)cc1Cl	-1	-2.3*	0	1	1	-0.19
O=C(NC(=S)N1CCN(c2ccc(Cl)cc2[N+](=O)[O-])CC1)c1ccco1	2	.	14	0.9	0.8	17*
CCC(c1nnnn1C1CCCC1)N(Cc1cccs1)Cc1cc2cc(C)ccc2[nH]c1=O (centres undefined)	9	.	13	0.8	0.8	-0.89
SMILES	ABCB1 block	ROMK mod	ABCG2 block	PMI act hi M6P	PMI act	Cl transport mod
S=C1CCSc2ccc(Cl)cc2N1	1	.	3	0.9	1	9.8*
CCn1c(SCC(=O)N/N=C(\C)c2ccncc2)nnc1-c1ccc(C)cc1	.	.	.	.	.	0.16
CC(C)CC(=O)NC(=S)N(Cc1ccccc1)Cc1ccccc1	0	0.19	-1	0.9	0.9	49*
CC(C)(C)C1CCC(=NNC(=O)c2cc3c(s2)CCCC3)CC1 (centres undefined)	-2	1	-11	1	0.9	-0.46
COc1ccc(Cn2c(C)nnc2-c2cnn(C)c2N)cc1	0	-0.2	0	1	1	0.3
COc1ccc(-c2noc(=O)n2Cc2cc(C)ccc2C)cc1	1	0.37	3	.	.	-0.042
Cc1cc(NC(=O)CSc2nc(C(C)C)nc3ccccc23)no1	1	.	9	0.9	0.9	-0.046
CC[n+]1c(/C=C/c2ccc(N(C)C)cc2)ccc2ccccc21	0	.	-15	1	0.7	0.21
C/C(=N\NC(=S)NC1CCCCC1)c1ccc(Cl)c(Cl)c1	.	.	.	.	.	0.28
CC(=O)N1CCC2(CC1)NC(=O)N(c1ccccc1)N2	0	.	2	2.4*	1.6	0.41
CCOc1ccccc1NC(=O)C(=O)NCCC1=CCCCC1	1	0.013	6	0.8	0.9	0.34
CCOC(=O)c1cc2c(nc1NC(=S)Nc1ccccc1)CC(C)(C)OC2	0	.	-1	1.1	1	-3
CCC1=C/C(=C/c2sc3ccccc3[n+]2CC)CC(C)(C)C1	0	-0.7	-2	2.3*	1.6	1.2
CCOC(=O)C(Oc1ccc(=O)n(-c2ccccc2)n1)C(C)=O (centres undefined)	0	.	-1	1	1	.
CN(C(=S)NC(=O)c1ccccc1Br)C1CCCCC1	0	.	3	1	1	31*
CCOc1ccccc1C1C(C#N)=C(N)Nc2onc(-c3ccccc3)c21 (centres undefined)	0	0.074	2	0.9	0.9	-0.87
COc1ccc(-c2[nH]ncc2CNCCc2ncccc2C)cc1F	0	-0.26	0	.	.	.
CCOC(=O)c1c(NC(=O)C2C3C=CC(C3)C2C(=O)O)sc2c1CC(C)CC2 (centres undefined)	1	2.2	5	1.1	1	-1.5
CC(=O)SCC(Cc1ccccc1)C(=O)NCC(=O)OCc1ccccc1 (centres undefined)	.	.	2	1.1	1	-4.2*
O=C(c1ccc(F)cc1)C1CCN(CCn2c(=S)[nH]c3ccccc3c2=O)CC1	.	.	6	1.1	1.1	7*
CC1(C)CC(=O)C/C(=N/NC(=O)c2ccc(-c3ccccc3)cc2)C1	0	-0.05	-1	0.9	1	-4.7*
N#Cc1cccc(NC(=O)CSc2ccc3c4c(cccc24)C(=O)c2ccccc2-3)c1	26	-4.2*	46	1	0.9	-0.31
CC1=C/C(=C\c2ccc(Br)o2)C(=O)O1	0	.	1	1.1	1.1	-0.22
C#CCNC(=O)C1=C[C@H](c2ccc(Br)cc2)C[C@H](OCCCCO)O1	0	.	4	0.6	1	0.62
C=C(C)C1CC=C(C)/C(=N/NC(=S)Nc2ccccc2)C1 (centres undefined)	0	-0.0031	6	1.1	1	6.5*
